In ChEMBL document CHEMBL4011654, “Mitochondria-Targeted Lupane Triterpenoid Derivatives and Their Selective Apoptosis-Inducing Anticancer Mechanisms” (J Med Chem, 2017):
Activity calls are given as the source filed them. No cut-off for these calls is given here.

Assays:
K562 [1] = test: Antitumor activity against CM-Dil-labeled human K562 cells xenografted in wild-type zebrafish embryos assessed as tumor growth inhibition at 1 to 10 ug/ml measured after 48 hrs by confocal microscopic analysis; type: functional, cell-based
Outline: (§1)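 K562 cells labelled with CM-Dil, suspended in FBS-free medium at (1 × 107)/mL and microinjected into wild-type zebrafish embryos kept at 28 °C in embryonic medium. After 4 h, embryos with the same injection spot were pooled at 15−20 per well and exposed to compound; Taxol served as positive control. At 48 h, confocal imaging gave fluorescent area (migration) and fluorescence intensity (cell number); n = 15.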

K562 [2] = test: Induction of apoptosis in human K562 cells assessed as late apoptotic cells at 1.2 uM after 48 hrs by Annexin V-FITC/propidium iodide-staining based flow cytometric analysis (reference value: 2.25 to 2.67%); type: functional
Outline: (§2)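 K562 seeded at 4 × 10^5 cells/well, 12 h, then exposed 48 h. Cells washed in ice-cold PBS, suspended in binding buffer, stained with annexin V-FITC and PI for 15 min at room temperature in the dark, and read by flow cytometry within 1 h. Cells counted as early/late apoptotic as % of total; n = 3.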

K562 [3] = test: Induction of apoptosis in human K562 cells assessed as caspase-9 activation at 4 uM after 48 hrs by Western blot analysis relative to control; type: functional
Outline: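 K562 treated 48 h, then lysed on ice for 30 min; cytosolic and mitochondrial fractions isolated by kit where needed, protein measured by BCA. 60 μg/lane run on SDS-PAGE, transferred to PVDF, blocked in 5% milk/TBST for 4 h. Probed for cytochrome c, caspase-9, caspase-3 (total/cleaved), PARP; alkaline phosphatase secondary.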

K562 [4] = test: Induction of apoptosis in human K562 cells assessed as necrotic cells at 1.2 uM after 48 hrs by Annexin V-FITC/propidium iodide-staining based flow cytometric analysis (reference value: 0.13 to 0.27%); type: functional; outline: as §2
HL-60 = test: Cytotoxicity against human HL60 cells assessed as cell growth inhibition after 48 hrs by MTT assay; type: functional, cell-based; conditions: HL-60, 48 h
Outline: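 Suspension cells seeded at 5000/well (HL-60 in IMDM, K562 in RPMI, both with 10% FBS) and treated. MTT then added for 4 h at 37 °C; plates centrifuged at 3000 rpm for 30 min, medium removed, DMSO added, OD570 read. IC50 taken as concentration giving 50% growth inhibition; triplicate.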

K562 [5] = test: Induction of apoptosis in human K562 cells assessed as early apoptotic cells at 1.2 uM after 48 hrs by Annexin V-FITC/propidium iodide-staining based flow cytometric analysis (reference value: 0.92 to 1.45%); type: functional; outline: as §2
K562 [6] = test: Induction of apoptosis in human K562 cells assessed as necrotic cells at 0.8 uM after 48 hrs by Annexin V-FITC/propidium iodide-staining based flow cytometric analysis (reference value: 0.13 to 0.27%); type: functional; outline: as §2
L02 = test: Cytotoxicity against human HL-7702 cells assessed as cell growth inhibition after 48 hrs by MTT assay; type: cell-based; conditions: L02, 48 h
Outline: (§3)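 Adherent cells seeded at 5000/well, left 16−24 h, then exposed 48 h at 37 °C, 5% CO2 in RPMI with 10% FBS. Medium refreshed, MTT added for 4 h at 37 °C, medium removed, formazan dissolved in DMSO, OD570 read. IC50 taken as concentration inhibiting growth by 50%; triplicate.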

HepG2 = test: Cytotoxicity against human HepG2 cells assessed as cell growth inhibition after 48 hrs by MTT assay; type: functional, cell-based; conditions: HepG2, 48 h; outline: as §3
A549 = test: Cytotoxicity against human A549 cells assessed as cell growth inhibition after 48 hrs by MTT assay; type: functional, cell-based; conditions: A549, 48 h; outline: as §3
K562 [7] = test: Decrease in mitochondrial membrane potential in human K562 cells after 48 hrs by JC-1 staining based flow cytometry; type: functional, cell-based
Outline: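 K562 seeded at 4 × 10^5 cells/well, after 12 h treated 48 h. Cells washed in ice-cold PBS, loaded with JC-1 ([…]) at 37 °C for 15 min, rinsed, and analysed by flow cytometry (% cells with red aggregates) and fluorescence microscopy (red aggregates vs green monomers).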

K562 [8] = test: Antitumor activity against CM-Dil-labeled human K562 cells xenografted in wild-type zebrafish embryos assessed as reduction in cell migration at 1 to 2 ug/ml measured after 48 hrs by confocal microscopic analysis; type: functional, cell-based; outline: as §1
K562 [9] = test: Induction of apoptosis in human K562 cells after 48 hrs by Annexin V-FITC/propidium iodide-staining based flow cytometric analysis; type: functional, cell-based; outline: as §2

SMILES: C=C(C)[C@@H]1CC[C@]2(COC(=O)CCCC[P+](c3ccccc3)(c3ccccc3)c3ccccc3)CC[C@]3(C)[C@H](CC[C@@H]4[C@@]5(C)CC[C@H](O)C(C)(C)[C@@H]5CC[C@]43C)[C@@H]12.[Br-]
- TGI (K562 [1]): Active
- Activity (K562 [2]): 38.25%
- fold change (FC) (K562 [3]): 1.5
- Activity (K562 [4]): 4.41%
- IC50 (HL-60): 600 nM
- Activity (K562 [5]): 12.03%
- Activity (K562 [6]): 3.7%
- IC50 (L02): 6620 nM
- IC50 (HepG2): 1090 nM
- IC50 (A549): 610 nM
- Activity (K562 [7]): Dose-dependent effect
- Activity (K562 [8]): Active
- Activity (K562 [9]): Dose-dependent effect
